Measured values taken from ChEMBL document CHEMBL4052826, “Design and Synthesis of Novel Reactive Oxygen Species Inducers for the Treatment of Pancreatic Ductal Adenocarcinoma” (J Med Chem, 2018).
Active and inactive are the calls of the source. No cut-off for these calls is given here.

How the values were obtained:
PANC-1 [1] = assay: Induction of unfolded protein response in human PANC1 cells assessed as upregulation of GRP78 expression at 2 uM by Western blot analysis; type: functional, cell-based; conditions: TDE = time-dependent effect
Method in brief: (§1)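 Cells (4×10^5) seeded in 60 mm dishes, cultured in RPMI1640 with 10% FBS, 5% CO2, 37°C, then compound-treated. Lysed 30 min at 4°C, BCA-quantified, 40 μg protein resolved by SDS-PAGE, transferred to PVDF, probed overnight at 4°C with primary antibodies (1:1000; GAPDH or actin loading control), then Dylight 800 secondary; fluorescence scanned. Bands normalized to loading control; mean ± SD, three independent experiments.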

Mus musculus [2] = assay: Toxicity in NOD/SCID mouse xenografted with human MIAPaCa2 cells assessed as microscopic changes in lung at 5 mg/kg, ip administered 5 times a week until day 44 by hematoxylin and eosin staining-based inverted microscopic method; type: organism-based; conditions: in vivo
Method in brief: (§2)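 Necropsy after the 44-day ip course in MIA PaCa-2 xenograft-bearing NOD/SCID mice: heart, kidney, liver, lung, spleen and pancreas fixed in 10% neutral buffered formalin, paraffin-embedded, sectioned and stained with hematoxylin and eosin. Sections examined by inverted microscope at 20X, compared with vehicle-treated animals.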

PANC-1 [3] = assay: Induction of unfolded protein response in human PANC1 cells assessed as upregulation of CHOP expression at 2 uM by Western blot analysis; type: functional, cell-based; conditions: TDE = time-dependent effect; method in brief: as §1
BXPC-3 [4] = assay: Induction of reactive oxygen species generation in human BxPC3 cells assessed as upregulation of NQO1 expression at 2 uM after 4 to 24 hrs by Western blot analysis; type: functional, cell-based
Method in brief: (§3)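 Immunoblotting. Cells (4×10^5) in 60 mm dishes were treated, lysed 30 min at 4°C and quantified by BCA. 40 μg protein was run on SDS-PAGE and transferred to PVDF. Primary antibodies (1:1000) incubated overnight at 4°C, then Dylight 800 secondary, with fluorescent scanning. Bands were normalized to GAPDH or actin loading controls. Mean ± SD, three independent experiments, Student's t-test.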

MIA PaCa-2 [5] = assay: Inhibition of mtDNA transcription from HSP1 promoter in human MIAPaCa2 cells at 5 times IC50 after 4 hrs by Bru-seq analysis; type: functional, cell-based
Method in brief: (§4)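 Nascent RNA sequencing (Bru-seq): 4×10^6 MIA PaCa-2 cells seeded in 10 cm dishes, treated next day for 4 h with drug or DMSO. Bromouridine (2 mM final) added for the last 30 min. Total RNA taken in TRIZOL; labeled RNA immunocaptured, converted to cDNA libraries and deep sequenced. Signal compared with DMSO-treated cells.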

MIA PaCa-2 [6] = assay: Induction of reactive oxygen species generation in human MIAPaCa2 cells assessed as upregulation of HO-1 expression at 2 uM after 4 to 24 hrs by Western blot analysis; type: functional, cell-based; method in brief: as §3
MIA PaCa-2 [7] = assay: Antitumor activity against human MIAPaCa2 cells xenografted in NOD/SCID mouse assessed as delay of tumor growth at 5 mg/kg, ip administered 5 times a week until day 44 followed by dose escalation up to 20 mg/kg until day 67; type: functional, organism-based
Method in brief: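 Subcutaneous MIA PaCa-2 flank xenografts in NOD/SCID mice, randomized at 65 mm3. Dosing was 5 mg/kg ip in 5% DMSO/60% propylene glycol/35% saline, five days on and two off, to day 44. Two mice per group then continued with the dose gradually raised to 20 mg/kg until day 67. Tumor volume was taken by caliper and body weight monitored.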

BXPC-3 [8] = assay: Cytotoxicity against human BxPC3 cells assessed as decrease in cell proliferation after 72 hrs by MTT assay; type: functional, cell-based; conditions: BXPC-3, 72 h
Method in brief: (§5)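 MTT assay. Cells (3000–8000/well) attached overnight in RPMI1640 with 10% FBS; the GR line was kept with 200 nM gemcitabine. Serial dilutions (30 nM–10 μM for most lines) were applied for 72 h. MTT was added at a final 300 μg/mL for 3 h at 37°C, formazan was dissolved in DMSO and A570 read. Inhibition = (1 − OD treated/OD control) × 100. IC50 given as mean ± SD, three independent experiments.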

MIA PaCa-2 [9] = assay: Inhibition of mtDNA transcription from LSP promoter in human MIAPaCa2 cells at 5 times IC50 after 4 hrs by Bru-seq analysis; type: functional, cell-based; method in brief: as §4
Mus musculus [10] = assay: Toxicity in NOD/SCID mouse xenografted with human MIAPaCa2 cells assessed as weakness at 5 mg/kg, ip administered 5 times a week until day 44; type: organism-based; conditions: in vivo
Method in brief: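 Subcutaneous flank MIA PaCa-2 xenografts (2.0×10^6 cells) in 6-week NOD/SCID mice, randomized at 65 mm3 (n=5/group: vehicle or drug). Dosed ip in 5% DMSO/60% propylene glycol/35% saline, five days on/two off, to day 44. Body weight tracked and mice watched for weakness, weight loss or lethargy; mean ± SEM.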

Mus musculus [11] = assay: Toxicity in NOD/SCID mouse xenografted with human MIAPaCa2 cells assessed as microscopic changes in kidney at 5 mg/kg, ip administered 5 times a week until day 44 by hematoxylin and eosin staining-based inverted microscopic method; type: organism-based; conditions: in vivo; method in brief: as §2
MIA PaCa-2 [12] = assay: Antiproliferative activity against human MIAPaCa2 cells xenografted in NOD/SCID mouse at 5 mg/kg, ip administered 5 times a week until day 44 by ki67 staining-based assay; type: functional, organism-based
MIA PaCa-2 [13] = assay: Cytotoxicity against human MIAPaCa2 cells assessed as decrease in cell proliferation after 72 hrs in presence of NAC by MTT assay; type: functional, cell-based
Method in brief: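 MIA PaCa-2 cells were treated for 72 h with compound in the presence of 5 mM NAC. Viability was read by MTT (final 300 μg/mL, 3 h, A570). Mean ± SD of three independent experiments.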

MIA PaCa-2 [14] = assay: Cytotoxicity against human MIAPaCa2 cells assessed as decrease in cell proliferation after 72 hrs by MTT assay; type: functional, cell-based; method in brief: as §5
MIA PaCa-2 [15] = assay: Induction of unfolded protein response in human MIAPaCa2 cells assessed as upregulation of DDIT3 gene expression after 4 hrs by Bru-seq analysis; type: functional, cell-based
MIA PaCa-2 [16] = assay: Induction of unfolded protein response in human MIAPaCa2 cells assessed as upregulation of HSPA5 gene expression after 4 hrs by Bru-seq analysis; type: functional, cell-based; method in brief: as §4
Mus musculus [17] = assay: Induction of unfolded protein response in tumor of NOD/SCID mouse xenografted with MIAPaCa2 cells assessed as upregulation of GRP78 expression at 5 mg/kg, ip administered 5 times a week until day 44 by Western blot method; type: functional, organism-based
Method in brief: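 Dosed ip in 5% DMSO/60% propylene glycol/35% saline, five days on/two off, until day 44, versus vehicle. Tumor lysates immunoblotted with primary antibodies, Dylight 800 secondary, fluorescent scan.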

Mus musculus [18] = assay: Toxicity in NOD/SCID mouse xenografted with human MIAPaCa2 cells assessed as microscopic changes in liver at 5 mg/kg, ip administered 5 times a week until day 44 by hematoxylin and eosin staining-based inverted microscopic method; type: organism-based; conditions: in vivo; method in brief: as §2
PANC-1 [19] = assay: Induction of reactive oxygen species generation in human PANC1 cells assessed as upregulation of HO-1 expression at 2 uM after 4 to 24 hrs by Western blot analysis; type: functional, cell-based; method in brief: as §3
MIA PaCa-2 [20] = assay: Induction of reactive oxygen species generation in human MIAPaCa2 cells assessed as upregulation of NQO1 gene expression after 4 hrs by Bru-seq analysis; type: functional, cell-based

O=C1C(Nc2ccc(-c3ccccc3)cc2)=CC(=O)c2ncncc21
Activity (PANC-1 [1]): Tde
Activity (Mus musculus [2]): Non-Toxic
Activity (PANC-1 [3]): Tde
Activity (BXPC-3 [4]): inactive
inhibition (MIA PaCa-2 [5]): inactive
Activity (MIA PaCa-2 [6]): Active
Activity (MIA PaCa-2 [7]): Active
IC50 (BXPC-3 [8]): 500 nM
inhibition (MIA PaCa-2 [9]): Active
Activity (Mus musculus [10]): Non-Toxic
Activity (Mus musculus [11]): Non-Toxic
Activity (MIA PaCa-2 [12]): Active
Activity (MIA PaCa-2 [13]): inactive
Activity (MIA PaCa-2 [14]): Dose-dependent effect
IC50 (MIA PaCa-2 [14]; MIA PaCa-2, 72 h): 900 nM
Activity (MIA PaCa-2 [15]): Dose-dependent effect
Activity (MIA PaCa-2 [16]): Dose-dependent effect
Activity (Mus musculus [17]): Active
Activity (Mus musculus [18]): Non-Toxic
Activity (PANC-1 [19]): inactive
Activity (MIA PaCa-2 [20]): Dose-dependent effect
